Legend:
Details in all cases: stereoisomer not certain
OR10A4 (Homo sapiens) = biological target: T1, OR10A4 (Homo sapiens) (UniProt Q9H209)
T1 sequence (whole entry): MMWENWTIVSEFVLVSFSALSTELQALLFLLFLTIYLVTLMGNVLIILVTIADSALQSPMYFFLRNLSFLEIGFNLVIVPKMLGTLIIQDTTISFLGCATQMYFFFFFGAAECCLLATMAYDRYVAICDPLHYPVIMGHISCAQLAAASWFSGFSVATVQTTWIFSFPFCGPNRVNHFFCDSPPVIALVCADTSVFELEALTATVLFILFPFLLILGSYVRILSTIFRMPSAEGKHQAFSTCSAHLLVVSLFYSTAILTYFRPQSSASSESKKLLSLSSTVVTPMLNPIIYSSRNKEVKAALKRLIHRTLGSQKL
Outline: (§1)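 Transient luciferase assays in mammalian cell lines were common, though methods varied by source. The values come from published papers and their supplementary material, with extra details from the original authors when needed. Responsive refers to a measured signal the original authors judged statistically different from baseline, and non-responsive (inactive) to the remainder.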

OR10A5 (Homo sapiens) = biological target: T2, OR10A5 (Homo sapiens) (UniProt Q9H207)
T2 sequence (whole entry): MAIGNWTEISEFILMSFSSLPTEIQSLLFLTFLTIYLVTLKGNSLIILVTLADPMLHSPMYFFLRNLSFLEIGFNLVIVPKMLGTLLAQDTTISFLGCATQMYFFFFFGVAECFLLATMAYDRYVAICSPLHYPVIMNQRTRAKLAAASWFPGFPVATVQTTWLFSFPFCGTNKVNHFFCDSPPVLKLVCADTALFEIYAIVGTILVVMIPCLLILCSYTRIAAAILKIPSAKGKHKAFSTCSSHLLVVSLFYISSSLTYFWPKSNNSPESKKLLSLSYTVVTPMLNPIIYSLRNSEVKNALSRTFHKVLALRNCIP
Outline: as §1

OR10A6 (Homo sapiens) = biological target: T3, OR10A6 (Homo sapiens) (UniProt Q8NH74)
T3 sequence (whole entry): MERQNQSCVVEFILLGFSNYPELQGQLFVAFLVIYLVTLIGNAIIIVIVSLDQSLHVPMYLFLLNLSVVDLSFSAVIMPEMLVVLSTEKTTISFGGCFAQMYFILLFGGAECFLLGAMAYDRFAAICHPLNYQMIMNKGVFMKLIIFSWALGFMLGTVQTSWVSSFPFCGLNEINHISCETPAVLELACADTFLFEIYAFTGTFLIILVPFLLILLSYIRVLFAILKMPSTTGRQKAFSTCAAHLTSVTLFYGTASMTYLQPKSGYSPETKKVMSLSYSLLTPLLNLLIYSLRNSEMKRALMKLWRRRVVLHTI
Outline: as §1

OR10A7 (Homo sapiens) = biological target: T4, OR10A7 (Homo sapiens) (UniProt Q8NGE5)
T4 sequence (whole entry): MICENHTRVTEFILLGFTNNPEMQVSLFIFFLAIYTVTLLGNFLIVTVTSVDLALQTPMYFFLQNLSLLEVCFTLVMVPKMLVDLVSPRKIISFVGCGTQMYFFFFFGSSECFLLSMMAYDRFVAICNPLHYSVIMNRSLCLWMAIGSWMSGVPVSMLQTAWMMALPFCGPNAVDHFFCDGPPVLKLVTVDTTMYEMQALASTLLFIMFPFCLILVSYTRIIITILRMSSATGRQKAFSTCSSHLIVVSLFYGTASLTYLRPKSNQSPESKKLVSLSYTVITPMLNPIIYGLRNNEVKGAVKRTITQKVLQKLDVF
Outline: as §1

OR10AC1 (Homo sapiens) = OR10AC1 (Homo sapiens) (UniProt Q8NH08)
Outline: as §1

OR10AD1 (Homo sapiens) = biological target: T5, OR10AD1 (Homo sapiens) (UniProt Q8NGE0)
T5 sequence (whole entry): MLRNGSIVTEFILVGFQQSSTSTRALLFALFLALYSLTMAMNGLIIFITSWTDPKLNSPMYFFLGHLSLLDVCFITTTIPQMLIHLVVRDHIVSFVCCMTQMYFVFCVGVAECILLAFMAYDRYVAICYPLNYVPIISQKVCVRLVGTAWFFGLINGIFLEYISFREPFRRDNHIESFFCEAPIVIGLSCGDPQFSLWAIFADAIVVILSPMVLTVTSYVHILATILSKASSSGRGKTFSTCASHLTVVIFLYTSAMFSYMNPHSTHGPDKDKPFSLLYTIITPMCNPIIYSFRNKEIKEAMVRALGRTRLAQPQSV
Outline: as §1

OR10AG1 (Homo sapiens) = biological target: T6, OR10AG1 (Homo sapiens) (UniProt Q8NH19)
T6 sequence (whole entry): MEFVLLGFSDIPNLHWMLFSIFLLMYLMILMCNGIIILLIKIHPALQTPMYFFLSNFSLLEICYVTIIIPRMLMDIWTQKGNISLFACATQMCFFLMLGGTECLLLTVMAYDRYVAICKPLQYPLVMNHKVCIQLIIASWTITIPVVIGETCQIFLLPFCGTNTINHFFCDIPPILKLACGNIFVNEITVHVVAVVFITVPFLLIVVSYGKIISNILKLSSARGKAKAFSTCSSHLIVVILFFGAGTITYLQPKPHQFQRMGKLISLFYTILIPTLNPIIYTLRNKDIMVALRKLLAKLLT
Outline: as §1

OR10C1 (Homo sapiens) = biological target: T7, OR10C1 (Homo sapiens) (UniProt Q96KK4)
T7 sequence (whole entry): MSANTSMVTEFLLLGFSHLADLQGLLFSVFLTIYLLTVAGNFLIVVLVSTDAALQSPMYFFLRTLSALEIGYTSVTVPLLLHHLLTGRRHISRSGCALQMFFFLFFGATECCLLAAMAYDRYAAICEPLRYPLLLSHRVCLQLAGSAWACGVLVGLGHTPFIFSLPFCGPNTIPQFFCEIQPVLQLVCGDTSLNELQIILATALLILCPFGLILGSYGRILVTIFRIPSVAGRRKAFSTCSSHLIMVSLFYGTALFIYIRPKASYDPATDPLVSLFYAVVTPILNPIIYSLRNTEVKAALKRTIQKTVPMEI
Outline: as §1

OR10G2 (Homo sapiens) = biological target: T8, OR10G2 (Homo sapiens) (UniProt Q8NGC3)
T8 sequence (whole entry): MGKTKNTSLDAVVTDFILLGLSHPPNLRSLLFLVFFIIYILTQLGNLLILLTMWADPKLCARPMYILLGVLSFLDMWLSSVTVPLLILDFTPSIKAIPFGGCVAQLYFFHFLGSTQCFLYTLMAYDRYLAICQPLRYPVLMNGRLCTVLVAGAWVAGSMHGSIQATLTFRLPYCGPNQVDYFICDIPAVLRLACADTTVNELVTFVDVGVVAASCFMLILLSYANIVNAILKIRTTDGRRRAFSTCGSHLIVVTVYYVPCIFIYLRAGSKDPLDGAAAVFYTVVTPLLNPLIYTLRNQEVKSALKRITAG
Outline: as §1

OR10G3 (Homo sapiens) = biological target: T9, OR10G3 (Homo sapiens) (UniProt Q8NGC4)
T9 sequence (whole entry): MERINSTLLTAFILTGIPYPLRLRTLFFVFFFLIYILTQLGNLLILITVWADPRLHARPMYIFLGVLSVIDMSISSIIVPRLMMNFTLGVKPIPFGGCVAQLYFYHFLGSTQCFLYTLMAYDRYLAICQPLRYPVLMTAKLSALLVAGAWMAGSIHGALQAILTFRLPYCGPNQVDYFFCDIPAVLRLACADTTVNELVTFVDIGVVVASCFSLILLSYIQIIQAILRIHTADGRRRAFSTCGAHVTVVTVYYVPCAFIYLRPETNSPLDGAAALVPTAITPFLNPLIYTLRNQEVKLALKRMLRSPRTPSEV
Outline: as §1

OR10G4 (Homo sapiens) = biological target: T10, OR10G4 (Homo sapiens) (UniProt Q8NGN3)
T10 sequence (whole entry): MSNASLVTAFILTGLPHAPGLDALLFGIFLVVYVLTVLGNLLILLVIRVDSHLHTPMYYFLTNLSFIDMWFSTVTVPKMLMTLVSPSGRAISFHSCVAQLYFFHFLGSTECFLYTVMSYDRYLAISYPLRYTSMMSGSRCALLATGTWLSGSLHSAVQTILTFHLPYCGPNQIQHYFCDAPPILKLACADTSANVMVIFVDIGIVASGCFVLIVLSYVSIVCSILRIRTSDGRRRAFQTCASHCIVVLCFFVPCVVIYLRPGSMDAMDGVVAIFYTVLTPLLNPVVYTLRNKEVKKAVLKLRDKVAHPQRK
Outline: as §1

OR10G6 (Homo sapiens) = biological target: T11, OR10G6 (Homo sapiens) (UniProt Q8NH81)
T11 sequence (whole entry): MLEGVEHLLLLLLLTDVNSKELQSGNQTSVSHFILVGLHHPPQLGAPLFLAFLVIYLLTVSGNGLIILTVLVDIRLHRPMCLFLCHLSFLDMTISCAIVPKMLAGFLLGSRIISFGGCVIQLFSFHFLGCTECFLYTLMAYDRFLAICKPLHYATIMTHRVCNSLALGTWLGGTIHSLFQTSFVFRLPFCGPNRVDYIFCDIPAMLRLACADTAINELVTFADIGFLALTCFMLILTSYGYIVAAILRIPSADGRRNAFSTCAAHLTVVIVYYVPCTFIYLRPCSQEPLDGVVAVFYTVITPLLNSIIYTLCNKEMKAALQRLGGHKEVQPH
Outline: as §1

OR10G7 (Homo sapiens) = biological target: T12, OR10G7 (Homo sapiens) (UniProt Q8NGN6)
T12 sequence (whole entry): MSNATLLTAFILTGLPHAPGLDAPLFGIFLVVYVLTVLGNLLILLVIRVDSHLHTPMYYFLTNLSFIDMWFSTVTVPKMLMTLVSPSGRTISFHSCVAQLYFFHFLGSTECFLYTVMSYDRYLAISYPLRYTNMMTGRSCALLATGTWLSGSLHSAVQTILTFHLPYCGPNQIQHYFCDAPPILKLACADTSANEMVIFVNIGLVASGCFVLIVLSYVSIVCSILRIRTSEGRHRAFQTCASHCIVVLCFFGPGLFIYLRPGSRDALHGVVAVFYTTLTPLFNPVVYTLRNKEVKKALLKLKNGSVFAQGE
Outline: as §1

OR10G8 (Homo sapiens) = biological target: T13, OR10G8 (Homo sapiens) (UniProt Q8NGN5)
T13 sequence (whole entry): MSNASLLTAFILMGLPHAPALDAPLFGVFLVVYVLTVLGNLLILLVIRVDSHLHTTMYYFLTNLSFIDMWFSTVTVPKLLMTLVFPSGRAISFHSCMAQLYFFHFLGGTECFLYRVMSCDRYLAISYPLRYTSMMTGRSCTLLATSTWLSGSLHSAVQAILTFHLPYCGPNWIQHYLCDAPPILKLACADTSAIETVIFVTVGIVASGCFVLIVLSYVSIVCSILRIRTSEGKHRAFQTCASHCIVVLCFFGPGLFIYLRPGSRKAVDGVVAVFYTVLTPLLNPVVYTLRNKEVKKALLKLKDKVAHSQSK
Outline: as §1

OR10G9 (Homo sapiens) = biological target: T14, OR10G9 (Homo sapiens) (UniProt Q8NGN4)
T14 sequence (whole entry): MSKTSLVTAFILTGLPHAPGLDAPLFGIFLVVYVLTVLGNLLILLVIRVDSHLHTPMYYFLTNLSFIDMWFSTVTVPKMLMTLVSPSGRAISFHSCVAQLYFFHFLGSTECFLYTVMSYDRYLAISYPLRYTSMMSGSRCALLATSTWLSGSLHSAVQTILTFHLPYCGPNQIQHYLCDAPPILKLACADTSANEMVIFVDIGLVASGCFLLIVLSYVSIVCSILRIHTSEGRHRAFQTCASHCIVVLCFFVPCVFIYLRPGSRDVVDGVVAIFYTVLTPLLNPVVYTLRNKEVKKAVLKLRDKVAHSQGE
Outline: as §1

OR10H1 (Homo sapiens) = biological target: T15, OR10H1 (Homo sapiens) (UniProt Q9Y4A9)
T15 sequence (whole entry): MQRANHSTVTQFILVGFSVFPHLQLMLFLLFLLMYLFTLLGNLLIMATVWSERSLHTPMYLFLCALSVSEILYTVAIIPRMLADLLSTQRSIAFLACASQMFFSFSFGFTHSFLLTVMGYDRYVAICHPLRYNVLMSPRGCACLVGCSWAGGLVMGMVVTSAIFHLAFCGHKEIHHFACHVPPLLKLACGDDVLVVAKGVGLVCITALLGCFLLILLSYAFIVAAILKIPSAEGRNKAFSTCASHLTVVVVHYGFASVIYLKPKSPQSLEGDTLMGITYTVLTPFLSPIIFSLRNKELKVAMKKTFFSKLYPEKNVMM
Outline: as §1

OR10H2 (Homo sapiens) = biological target: T16, OR10H2 (Homo sapiens) (UniProt O60403)
T16 sequence (whole entry): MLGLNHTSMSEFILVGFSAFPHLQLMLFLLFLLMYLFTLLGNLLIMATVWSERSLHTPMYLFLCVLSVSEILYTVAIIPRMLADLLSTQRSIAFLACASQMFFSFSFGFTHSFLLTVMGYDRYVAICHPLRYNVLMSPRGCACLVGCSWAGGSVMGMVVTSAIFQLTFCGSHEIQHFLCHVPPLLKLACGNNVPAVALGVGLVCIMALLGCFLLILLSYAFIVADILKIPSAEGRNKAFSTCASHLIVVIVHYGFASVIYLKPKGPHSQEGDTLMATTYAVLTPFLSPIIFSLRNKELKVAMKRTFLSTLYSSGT
Outline: as §1

OR10H3 (Homo sapiens) = biological target: T17, OR10H3 (Homo sapiens) (UniProt O60404)
T17 sequence (whole entry): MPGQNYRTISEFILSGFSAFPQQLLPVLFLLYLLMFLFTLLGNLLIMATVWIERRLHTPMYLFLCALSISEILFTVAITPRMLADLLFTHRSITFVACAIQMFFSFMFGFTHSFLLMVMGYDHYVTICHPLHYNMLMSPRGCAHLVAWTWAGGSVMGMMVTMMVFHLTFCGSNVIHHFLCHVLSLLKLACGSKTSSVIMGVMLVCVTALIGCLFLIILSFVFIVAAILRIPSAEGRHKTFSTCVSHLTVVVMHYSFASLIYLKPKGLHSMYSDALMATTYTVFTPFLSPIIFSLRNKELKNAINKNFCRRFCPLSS
Outline: as §1

Measured: odorant receptor agonist call;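 further: active if original authors judged signal statistically different from baseline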

OR10AC1 (Homo sapiens), sequence (Q8NH08 whole entry): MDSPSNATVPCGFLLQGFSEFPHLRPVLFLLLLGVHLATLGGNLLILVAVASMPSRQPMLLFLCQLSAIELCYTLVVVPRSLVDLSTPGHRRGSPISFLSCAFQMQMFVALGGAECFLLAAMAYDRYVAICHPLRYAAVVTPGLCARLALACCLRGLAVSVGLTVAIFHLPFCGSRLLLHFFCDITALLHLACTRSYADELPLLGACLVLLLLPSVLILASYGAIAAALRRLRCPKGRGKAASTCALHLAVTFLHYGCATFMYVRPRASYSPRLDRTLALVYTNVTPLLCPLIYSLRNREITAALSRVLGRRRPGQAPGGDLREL

CC(=O)c1c(C)c([N+](=O)[O-])c(C(C)(C)C)c([N+](=O)[O-])c1C
inactive: all assays above
